Results taken from PMC6620733 (Biochemistry, 2019).
Where two headings read alike, the source gives them in different places.

Legend:
[1] = molecular target: T1, full-length Munc13-1 (Rattus norvegicus, UniProt Q62768); assay: In vitro [3H]PDBu binding assay, full-length Munc13-1
[2] = molecular target: Munc13-1 C1 domain WT (Rattus norvegicus, UniProt Q62768); assay: In vitro [3H]PDBu binding assay, isolated Munc13-1 C1 domain; conditions: for Kd: read-out: Kd for PDBu; for affinity better than that of PDBu: isolated C1 domain
[3] = molecular target: Munc13-1 C1 W22A mutant (Rattus norvegicus, UniProt Q62768, W588A); assay: In vitro [3H]PDBu binding assay, Munc13-1 C1 domain W22A; conditions: for decrease in affinity of W588A (W22A) mutant C1 domain versus WT: 100% PS
[4] = molecular target: T1, full-length Munc13-1; format: cell-based
Method in brief: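 Living HT22 cells (passages 2–16) are transfected with GFP-tagged full-length Munc13-1 (X-tremeGENE HP), then transferred after 24 h into phenol red-free DMEM with 1% FBS. Test compound at 10, 100 or 1000 nM is added at time zero. Confocal imaging every 30 s (488 nm excitation, 500–530 nm emission). Plasma membrane/cytoplasm mean intensity ratio is normalized to time zero. 5–9 cells per concentration, three independent experiments; saturated cells excluded.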

[5] = molecular target: T2, Munc13-1 (Rattus norvegicus, UniProt Q62768); format: cell-based; conditions: HT22 cells, 0–2 μM, 5 min, confocal
Method in brief: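 HT22 cells are seeded on coverslips at 6 × 10^4/well and, at 70–80% confluency, transfected with Munc13-1-GFP (Lipofectamine, antibiotic-free DMEM). They are exposed to 0.1–2 μM test compound for 5 min, then fixed in 4% PFA for 10 min and imaged by confocal at 63×. Read-out is the ratio of mean membrane intensity (outer 300 nm) to whole-cell intensity. Statistics use two-way ANOVA with Tukey.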

[6] = molecular target: T2, Munc13-1; assay: Cell fractionation and Western blot of HT22 cells expressing GFP-tagged Munc13-1; format: cell-based; conditions: 1 μM, 5 min, cell fractionation and immunoblot
Method in brief: (§1)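 Transfected HT22 cells (DMEM, 10% FBS, 70–80% confluent, Lipofectamine, antibiotic-free medium) express GFP-Munc13-1 or GFP-bMunc13-2 and are treated with 1 μM test compound. A kit separates the fractions: cytosolic buffer spin at 500g, 5 min; pellet in membrane buffer, 4 °C, 10 min, then 3000g, 5 min. 40 μg protein is run on 4–15% SDS–PAGE (membrane samples unheated). Probes are anti-GFP 1:500, Na,K-ATPase and β-actin 1:2000, with infrared detection.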

[7] = molecular target: Munc13-1^H567K (Rattus norvegicus, UniProt Q62768, H567K); format: cell-based; conditions: HT22 cells, 0–2 μM, 5 min
Method in brief: (§2)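 Fixed-cell confocal: HT22 cells in DMEM with 10% FBS and 2 mM glutamine are seeded on coverslips 24 h before transfection. At 70–80% confluence they are transfected (Lipofectamine 3000) with GFP-tagged mutant Munc13-1 plasmid in antibiotic-free medium. Treatment with test compound or PMA at 0.1–2 μM, then fixation in 4% PFA for 10 min and imaging at 63×. Ratio of mean membrane (outer 300 nm) to whole-cell GFP intensity.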

[8] = molecular target: Munc13-1^W588A (Rattus norvegicus, UniProt Q62768, W588A); format: cell-based; conditions: HT22 cells, 1 μM, 5 min
Method in brief: as §2

[9] = molecular target: Munc13-1 C1 domain (Rattus norvegicus, UniProt Q62768); format: cell-based; conditions: living HT22 cells, 1 μM
Method in brief: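 Live-cell imaging, C1 domain: HT22 cells (passages 2–16; high-glucose DMEM, 10% FBS, 2 mM L-glutamine) are transfected with GFP-tagged Munc13-1 C1 domain (X-tremeGENE HP). After 24 h they are moved to phenol red-free DMEM with 1% FBS. Test compound 1 μM is added at time zero, with confocal images every 30 s (488 nm excitation, 500–530 nm emission). Cytoplasm/nucleus intensity ratio is normalized to time zero. 11–16 cells per treatment, three independent experiments; saturated cells excluded.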

[10] = molecular target: ubMunc13-2 (Rattus norvegicus, UniProt Q62769); assay: Translocation of GFP-tagged ubMunc13-2 in living HT22 cells; format: cell-based; conditions: living HT22 cells, 10, 100, 1000 nM, 0–15 min
Method in brief: (§3)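 GFP-tagged bMunc13-2 or ubMunc13-2 is expressed in living HT22 cells (passages 2–16, X-tremeGENE HP transfection). Imaging is in phenol red-free DMEM with 1% FBS, 24 h post-transfection. Test compound at 10, 100 or 1000 nM is added at time zero, with confocal frames every 30 s (488/500–530 nm). Plasma membrane/cytoplasm ratio is normalized to time zero. bMunc13-2: 3–6 cells per concentration; ubMunc13-2: 5–9 cells; three independent experiments.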

[11] = molecular target: T3, bMunc13-2 (Rattus norvegicus, UniProt Q62769); assay: Translocation of GFP-tagged bMunc13-2 in living HT22 cells; format: cell-based; conditions: living HT22 cells, 10, 100, 1000 nM, 0–15 min
T3 sequence (Q62769 1-1985 isoform Q62769-2): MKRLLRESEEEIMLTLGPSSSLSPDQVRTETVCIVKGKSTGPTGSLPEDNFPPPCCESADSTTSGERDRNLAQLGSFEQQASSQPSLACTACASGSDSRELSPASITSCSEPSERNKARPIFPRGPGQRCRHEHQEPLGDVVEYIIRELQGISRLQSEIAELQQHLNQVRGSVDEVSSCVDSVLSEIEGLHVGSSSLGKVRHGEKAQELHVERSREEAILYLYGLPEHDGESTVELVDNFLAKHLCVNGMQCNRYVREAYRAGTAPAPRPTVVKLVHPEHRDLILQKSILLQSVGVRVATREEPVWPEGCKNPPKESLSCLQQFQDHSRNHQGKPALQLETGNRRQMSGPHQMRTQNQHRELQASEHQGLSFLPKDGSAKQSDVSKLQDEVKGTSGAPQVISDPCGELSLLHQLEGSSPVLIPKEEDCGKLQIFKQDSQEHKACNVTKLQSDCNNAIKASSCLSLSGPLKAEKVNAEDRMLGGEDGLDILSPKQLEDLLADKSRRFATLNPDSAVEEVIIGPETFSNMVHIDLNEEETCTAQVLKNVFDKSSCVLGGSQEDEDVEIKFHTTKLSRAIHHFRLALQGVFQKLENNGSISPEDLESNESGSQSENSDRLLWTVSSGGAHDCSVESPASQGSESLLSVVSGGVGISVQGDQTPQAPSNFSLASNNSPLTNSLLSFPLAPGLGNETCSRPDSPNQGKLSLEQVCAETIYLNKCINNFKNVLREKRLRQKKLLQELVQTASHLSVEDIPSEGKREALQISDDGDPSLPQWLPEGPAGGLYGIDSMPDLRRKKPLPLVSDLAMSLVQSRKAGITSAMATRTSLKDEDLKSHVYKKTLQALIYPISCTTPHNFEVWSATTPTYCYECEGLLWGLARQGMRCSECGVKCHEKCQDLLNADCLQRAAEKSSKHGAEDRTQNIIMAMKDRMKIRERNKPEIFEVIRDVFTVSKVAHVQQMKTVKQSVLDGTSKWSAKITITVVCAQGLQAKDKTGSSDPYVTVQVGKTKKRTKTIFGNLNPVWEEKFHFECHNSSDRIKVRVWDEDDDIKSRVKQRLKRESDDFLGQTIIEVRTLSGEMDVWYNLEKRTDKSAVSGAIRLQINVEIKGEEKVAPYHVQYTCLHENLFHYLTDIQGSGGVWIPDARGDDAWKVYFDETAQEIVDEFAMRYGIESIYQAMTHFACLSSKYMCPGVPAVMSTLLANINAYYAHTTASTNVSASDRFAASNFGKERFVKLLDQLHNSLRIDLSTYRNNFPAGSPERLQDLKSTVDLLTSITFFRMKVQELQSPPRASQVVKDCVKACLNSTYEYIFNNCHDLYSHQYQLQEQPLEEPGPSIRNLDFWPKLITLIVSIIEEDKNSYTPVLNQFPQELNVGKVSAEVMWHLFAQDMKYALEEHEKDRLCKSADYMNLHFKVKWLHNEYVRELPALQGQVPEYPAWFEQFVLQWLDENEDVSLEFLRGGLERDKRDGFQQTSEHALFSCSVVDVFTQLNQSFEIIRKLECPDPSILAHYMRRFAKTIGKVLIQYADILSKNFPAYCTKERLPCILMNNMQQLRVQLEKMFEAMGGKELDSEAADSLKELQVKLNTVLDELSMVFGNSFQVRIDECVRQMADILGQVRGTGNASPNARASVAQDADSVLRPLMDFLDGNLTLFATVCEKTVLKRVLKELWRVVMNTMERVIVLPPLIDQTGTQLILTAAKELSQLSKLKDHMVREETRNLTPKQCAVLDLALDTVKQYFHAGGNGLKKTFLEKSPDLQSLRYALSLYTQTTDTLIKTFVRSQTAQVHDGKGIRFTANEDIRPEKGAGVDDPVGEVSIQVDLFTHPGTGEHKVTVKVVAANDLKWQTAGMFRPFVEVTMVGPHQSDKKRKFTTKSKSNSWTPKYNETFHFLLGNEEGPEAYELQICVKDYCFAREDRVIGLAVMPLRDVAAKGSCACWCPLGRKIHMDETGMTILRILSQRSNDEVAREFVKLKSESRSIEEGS
Method in brief: as §3

[12] = molecular target: PKCδ (Homo sapiens, UniProt Q05655); assay: Translocation of GFP-tagged PKCδ in living HT22 cells; format: cell-based
PKCδ, sequence (Q05655 whole entry): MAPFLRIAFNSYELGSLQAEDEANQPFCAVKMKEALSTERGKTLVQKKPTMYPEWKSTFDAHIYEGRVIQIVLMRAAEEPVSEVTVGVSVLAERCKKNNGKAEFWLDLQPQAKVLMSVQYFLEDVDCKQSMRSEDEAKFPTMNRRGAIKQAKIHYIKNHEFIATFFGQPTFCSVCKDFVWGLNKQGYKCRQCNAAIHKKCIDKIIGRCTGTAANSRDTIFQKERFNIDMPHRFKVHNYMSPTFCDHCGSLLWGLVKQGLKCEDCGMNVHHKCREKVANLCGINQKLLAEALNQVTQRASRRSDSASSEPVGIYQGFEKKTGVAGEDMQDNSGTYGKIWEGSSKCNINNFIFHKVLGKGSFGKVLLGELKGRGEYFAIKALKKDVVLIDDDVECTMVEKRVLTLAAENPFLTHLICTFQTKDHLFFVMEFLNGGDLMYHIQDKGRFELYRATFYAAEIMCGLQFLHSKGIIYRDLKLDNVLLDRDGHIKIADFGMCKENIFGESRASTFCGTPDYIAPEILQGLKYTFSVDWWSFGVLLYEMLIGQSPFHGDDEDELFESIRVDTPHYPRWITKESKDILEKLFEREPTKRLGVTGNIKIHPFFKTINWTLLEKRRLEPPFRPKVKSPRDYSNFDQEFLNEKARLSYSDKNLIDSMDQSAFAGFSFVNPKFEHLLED
Method in brief: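 For PKCδ, living HT22 cells (passages 2–16) transiently express GFP-tagged PKCδ (X-tremeGENE HP). After 24 h, medium is changed to phenol red-free DMEM with 1% FBS. Test compound at 10, 100 or 1000 nM is added at time zero, with confocal imaging every 30 s (488 nm excitation, 500–530 nm emission). Nuclear membrane/cytoplasm intensity ratio is normalized to time zero. 4–7 cells per concentration, three independent experiments.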

[13] = molecular target: T3, bMunc13-2; format: cell-based; conditions: HT22 cells, immunoblotting (1 μM) and confocal microscopy (0–2 μM), 5 min
Method in brief: as §1

[14] = tested on: endogenous Munc13-1 in HT22 cells; assay: Expression of endogenous Munc13-1 in differentiated HT22 cells; format: cell-based, mouse; conditions: 24 h
Method in brief: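 Endogenous protein by Western blot: HT22 cells are differentiated in NeuroBasal medium with […], cAMP, L-glutamine and antibiotics. At 48–72 h after day 0, test compound is added at 0.1 or 0.5 μM for 24 h. Lysis in modified RIPA with protease/phosphatase inhibitors, sonication, 14000g 30 min at 4 °C. 7.5–10% SDS–PAGE, nitrocellulose, 2.5% BSA block. Anti-Munc13-1 1:500 and β-actin 1:5000, HRP secondary, ECL. Densitometric Munc13-1:β-actin ratio.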

[15] = tested on: endogenous Munc13-1 in primary hippocampal neurons; assay: Expression of endogenous Munc13-1 in primary hippocampal neurons; format: cell-based; conditions: mouse primary hippocampal neurons, 0.1 or 0.5 μM, 24 h
Method in brief: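 Hippocampi come from E18 mouse pups and are dissociated with trypsin/EDTA (20 min, 37 °C). Cells are plated at 8 × 10^4/well on poly-D-lysine coverslips in B-27 medium, and 7–8-day cultures are treated with 0.1 or 0.5 μM for 24 h. Cells are fixed in 4% PFA for 15 min and stained overnight at 4 °C with anti-Munc13-1 1:500, Tuj1 1:1000 and DAPI. Cytosolic Munc13-1 is measured by confocal in 3 wells × 3 cells per group.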

[16] = read-out: Kd for PDBu, 100:0 PS/PC

CCCC(=O)O[C@@H]1[C@@H](C)[C@@]2(O)[C@@H](C=C(CO)C[C@]3(O)C(=O)C(C)=C[C@@H]23)[C@@H]2C(C)(C)[C@]12OC(=O)CCC [PDBu, Phorbol 12,13-dibutyrate]
Kd [1, 16]: 7.09 ± 0.53 nM | Ki ([1]; read-out: Ki for PDBu, 100% PS, measured in parallel with bryostatin 1): 7.1 ± 0.5 nM | Kd ([2]; 5:95 PS/PC): 82 ± 15 nM | Kd ([2]; 20:80 PS/PC): 69.5 ± 4.8 nM | Kd ([2]; 100:0 PS/PC): 124 ± 13 nM | Ki ([2]; read-out: Ki for PDBu, PS/PC (20:80, w:w), assayed in parallel): 69.5 ± 4.8 nM | Ki ([2]; read-out: Ki for PDBu, PS/PC (100:0)): 124 ± 13 nM | decrease in affinity of W588A (W22A) mutant C1 domain versus WT [3]: 6.5 fold | Kd [3, 16]: 809 ± 8.1 nM | effectiveness for inducing translocation relative to bryostatin 1 ([4]; living HT22 cells, 1 μM): modestly less effective than was bryostatin 1

CCC/C=C/C=C/C(=O)O[C@H]1/C(=C/C(=O)OC)C[C@H]2C[C@H]([C@@H](C)O)OC(=O)C[C@H](O)C[C@@H]3C[C@H](OC(C)=O)C(C)(C)[C@](O)(C[C@@H]4C/C(=C/C(=O)OC)C[C@H](/C=C/C(C)(C)[C@]1(O)O2)O4)O3 [bryostatin 1]
Ki [1]: 0.45 ± 0.04 nM | affinity better than that of PDBu ([1]; full-length Munc13-1, 100% PS): approximately 15 fold | Ki ([2]; Ki for bryostatin 1, 5:95 PS/PC, 100 μg/mL lipid, 0.1 mM Ca2+, 100 nM [3H]PDBu): 22.8 ± 1.8 nM | Ki ([2]; Ki for bryostatin 1, 20:80 PS/PC, 100 μg/mL lipid, 0.1 mM Ca2+, 100 nM [3H]PDBu): 22.7 nM | Ki ([2]; Ki for bryostatin 1, 100:0 PS/PC, 100 μg/mL lipid, 0.1 mM Ca2+, 100 nM [3H]PDBu): 8.07 ± 0.9 nM | affinity better than that of PDBu ([2]; 100% PS): 15 fold | affinity better than that of PDBu ([2]; lower PS concentrations): 3 fold | Ki [3]: 54 ± 12 nM | decrease in affinity of W588A (W22A) mutant C1 domain versus WT [3]: 6.6 fold | translocation of Munc13-1 to the plasma membrane [5]: induced translocation of Munc13-1 to the plasma membrane | transfer of Munc13-1 to membrane fraction [6]: caused Munc13-1 to transfer to the membrane fraction | translocation (localization change) of Munc13-1 H567K [7]: no significant changes in localization | translocation of full-length Munc13-1 W588A [8]: translocation was lost | translocation of GFP-C1 domain [9]: translocated within 5–20 min from the nucleus to internal membranes but not to the plasma membrane | stimulation of translocation at 100 nM as fraction of that caused by 1000 nM ([4]; Munc13-1, 15 min value): 30% | translocation of full-length Munc13-1 ([4]; living HT22 cells, 1 μM): translocated to the plasma membrane | translocation of ubMunc13-2 [10]: clear translocation | translocation of bMunc13-2 [11]: clear translocation | stimulation of translocation at 100 nM as fraction of that caused by 1000 nM ([12]; PKCδ, 15 min value): 63% | translocation of PKCδ ([12]; living HT22 cells, 10, 100, 1000 nM, 0–15 min): induces translocation of PKCδ to the nuclear membrane and to internal membranes, rather than to the plasma membrane | translocation of GFP-tagged bMunc13-2 [13]: translocation similar to that of GFP-tagged Munc13-1 | level of endogenous Munc13-1 staining ([14]; 0.1 and 0.5 μM, immunostaining): increased with both doses | endogenous Munc13-1 levels by Western blot ([14]; 0.1 or 0.5 μM): increased | expression of endogenous Munc13-1 in cytosol [15]: significantly increased the level of expression of Munc13-1

CCCCCCCCCCCCCC(=O)O[C@@H]1[C@@H](C)[C@@]2(O)[C@@H](C=C(CO)C[C@]3(O)C(=O)C(C)=C[C@@H]23)[C@@H]2C(C)(C)[C@]12OC(C)=O [PMA, phorbol 12-myristate 13-acetate]
translocation of Munc13-1 to the plasma membrane [5]: induced translocation of Munc13-1 to the plasma membrane | transfer of Munc13-1 to membrane fraction [6]: caused Munc13-1 to transfer to the membrane fraction | translocation (localization change) of Munc13-1 H567K [7]: no significant changes in localization | translocation of GFP-tagged bMunc13-2 [13]: translocation similar to that of GFP-tagged Munc13-1
